Source: PubChem BioAssay (several laboratories)
An excerpt weighted towards active compounds, which were near 2.2% of everything screened.
PLK1 inh – blocks human PLK1 kinase activity. P53350. recombinant PLK1 kinase, TR-FRET peptide phosphorylation. inhibition, % at 10 µM. 97,000 tested, 0.53% active. AID 619;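 active means inhibition of 50% or more in the single-concentration screen; inactive means inhibition below 50%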
E-sel TNF inh – blocks E-selectin expression induced by TNF alpha. HUVEC TNFa-induced E-selectin immunofluorescence, high content. 120,000 tested, 0.71% active. AID 1246. inhibition, % at 2 µM;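 active means inhibition above the batch mean plus 3 SD, and confirmed as a hit on visual image review, cut at about 43% in these data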
PLK1 PBD inh – Plk1 (human) PBD binding inhibition | P53350 | Plk1 PBD phosphopeptide binding, fluorescence polarization | inhibition, %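 (tested at about 20 µM)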 | 97,000 tested, 0.13% active; in the data active means inhibition above about 34%, passing the limit was not always enough
F-actin modifier – alters cytoskeleton assembly in HUVEC cells; 91,000 tested, 0.18% active; HUVEC TNFa F-actin phalloidin imaging, high content; inhibition, % at 2 µM;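 active means inhibition above the batch mean plus 3 SD and confirmed as a hit by visual image inspection, cut at about 30% in these data, passing the limit was not always enough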
FAK inh – blocks human focal adhesion kinase activity; Q05397; biochemical FAK kinase activity assay; inhibition, %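 (tested at 7 µM)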; 97,000 tested, 0.84% active; AID 727
Rev-RRE block – disrupts HIV-1 Rev binding to RRE RNA; P05866; Rev peptide-RRE RNA binding, FRET; inhibition, % at 8 µM; 97,000 tested, 0.79% active;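 active means inhibition above the screen-wide mean plus 3 SD, cut at about 35% in these data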
Target sequence (P05866 whole entry, looked up): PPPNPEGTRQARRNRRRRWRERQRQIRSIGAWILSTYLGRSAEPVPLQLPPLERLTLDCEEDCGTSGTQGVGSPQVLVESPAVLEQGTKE
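Test system: labelled RRE RNA duplex and labelled Rev peptide. Times: 5 min compound–RNA preincubation, then 15 min with peptide, 25 °C. Doses: single-dose 8 µM. Measured by: FRET, excitation 480 nm, emission 540 nm donor and 671 nm acceptor. Measure: % inhibition of FRET ratio versus controls.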
FAK inh confirm – FAK (human) inhibition confirmed; 750 tested, 28% active; inhibition, % at 7 µM; shares compounds with FAK inh; FAK kinase biochemical inhibition assay
Of the large screens only hits and unclear results are named; the others gave an inactive call (follow-up assays come after a bar, where shown). Unless noted, no stated cut-off is given here; in the data, active means inhibition above about 19%; inactive means the rest.

COCCNC(=O)c1c(N)n(CCC(C)C)c2nc3ccccc3nc12	FAK inh 26.1 | FAK inh confirm inactive
COc1ccc2c(c1)c(C(=O)O)c(C)n2CC(C)C	none (no result: E-sel TNF inh)
Cc1cccc(C)c1OP(N)(=O)OCC(F)(F)F (stereo not drawn)	none (no result: PLK1 inh, PLK1 PBD inh, F-actin modifier, FAK inh, Rev-RRE block)
CCN1CCN(c2cn[nH]c(=O)c2Cl)CC1	none (no result: PLK1 inh, PLK1 PBD inh, F-actin modifier, FAK inh, Rev-RRE block)
CCCCn1c(C)c(C(=O)O)c2cc(OC)ccc21	FAK inh 31.8 | FAK inh confirm inactive
Cc1ccc(OCC(=O)N2CCN(C3CCC(c4ccccc4)CC3)CC2)cc1 (stereo not drawn)	none (no result: PLK1 inh, PLK1 PBD inh, F-actin modifier, FAK inh, Rev-RRE block)
COc1ccc(P2(=O)Nc3ccccc3N2)cc1	FAK inh 39.8, Rev-RRE block 61.0 (no result: E-sel TNF inh) | FAK inh confirm inactive
Nc1c(C(=O)NC2CCCC2)c2nc3ccccc3nc2n1CC1CCCO1 (stereo not drawn)	FAK inh 35.5 (no result: E-sel TNF inh) | FAK inh confirm inactive
CC(C)(C)c1nc(NCc2ccc3c(c2)OCO3)c2nnn(Cc3ccccc3Cl)c2n1	none
CCCCNC(=O)c1c(N)n(CCCOC)c2nc3ccccc3nc12	none (no result: PLK1 inh, PLK1 PBD inh, F-actin modifier, FAK inh, Rev-RRE block)
